A selection: hits, their analogues and other compounds. The true share with any hit is near 6.4%.
TbMetRS inhib: T. brucei MetRS inhibitors, primary screen, biochemical, luminescence; methionyl-tRNA synthetase (Trypanosoma brucei brucei); purified T. brucei MetRS, ATP depletion, Kinase-Glo luminescence; inhibition, % at 11.9 µM; 360,000 tested, 0.4% active;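 active = inhibition above a per-plate cutoff of the control wells' mean inhibition plus 3 SD, cut at about 5.5% in these data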
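Test system – parasite MetRS enzyme · Reagent – substrates ATP, L-methionine and bulk Escherichia coli tRNA · Doses – 11.9 µM compound single dose, 0.9% DMSO · Times – 15 min enzyme-compound preincubation, 2 h reaction, 10 min detection, 25 °C · Signal – Kinase-Glo luminescence, ATP depletion format · Controls – DMSO-only wells as low control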
GRIN3A LBD mod: binders of NR3A ligand-binding domain, primary screen, biophysical, differential scanning fluorimetry, uHTS; NR3A LBD differential scanning fluorimetry, Tm shift; 0% = protein alone, 100% = glycine-bound protein; Tm shift relative to glycine control, % at 25 µM; 340,000 tested, 2.5% active; AID 1259313, 2017;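 active = melting temperature shift of at least 10% of the positive control shift, at one fixed dose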
CHOP inhibitor: inhibitors of CHOP promoter induction, primary screen, cell-based, unfolded protein response, luciferase reporter; CHO-K1 CHOP-promoter luciferase, tunicamycin-induced, 15-18 h; inhibition, % at 10 µM; 220,000 tested, 3.8% active; AID 2732, 2010;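 active = compounds that reduced the stress-induced luciferase reporter signal by more than about 70% of percent inhibition, limit read from the data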
MPTP block: mitochondrial permeability transition pore inhibitors, primary screen, biochemical, isolated mouse mitochondria, absorbance; Ca2+ swelling absorbance, 30 min; inhibition, % at 10 µM; 360,000 tested, 1.4% active; AID 602449, 2012;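 active = inhibition of 50% or more, scaled per plate between neutral and stimulator controls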
EBV gp42 block: Epstein-Barr virus gp42 inhibitors, primary screen, biochemical, uHTS, fluorescence polarization | Fluorescence polarization binding assay, mP read-out | inhibition, % (tested at 21.74 µM) | 220,000 tested, 0.42% active | AID 1085, 2008; in the data active = inhibition above about 50%
Target sequence (Q1HVG2 whole entry, looked up): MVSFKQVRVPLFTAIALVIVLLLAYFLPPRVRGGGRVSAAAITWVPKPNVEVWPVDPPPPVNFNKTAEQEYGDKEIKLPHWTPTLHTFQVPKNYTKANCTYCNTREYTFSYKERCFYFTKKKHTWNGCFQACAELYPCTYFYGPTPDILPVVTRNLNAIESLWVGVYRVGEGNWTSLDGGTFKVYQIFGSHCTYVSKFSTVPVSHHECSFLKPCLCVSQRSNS
WT yeast gro inh: growth inhibition of WT strain, primary screen, mitochondrial fusion inhibitor project, WT and mutant strains, chemical genetic; mitochondrial fusion phenotypic screen; inhibition, % at 10 µM; 190,000 tested, 2.1% active; in the data active = inhibition above about 58%; tested in S. cerevisiae
Each line names hits and unclear results; the compound was inactive in the other large screens.

COC(=O)C(C)(C)ONC(=O)Nc1ccccc1Br	none
COC(=O)c1cc2ccsc2n1Cc1ccccc1F	GRIN3A LBD mod 17.4
CC(=O)NCC(=O)OCC(=O)Nc1ccc(C(C)=O)cc1	GRIN3A LBD mod 13.1
O=C(N/N=C/c1ccc2c(c1)OCO2)c1ccc(NC(=O)c2ccccc2Cl)cc1	GRIN3A LBD mod 21.7 (no result: CHOP inhibitor, EBV gp42 block, WT yeast gro inh)
O=C(/C=C/c1cccs1)Nc1cccc(NC(=O)/C=C/c2cccs2)n1	GRIN3A LBD mod 23.7
Cc1ccccc1N1C(=O)N(c2cccc(C(F)(F)F)c2)C2CS(=O)(=O)CC21 (stereo not given)	none
Cc1ccc(C)c(NC(=O)Cn2nc(C(F)(F)F)cc2C2CC2)c1	none
O=C(/C=C/c1c[nH]c2ccccc12)c1cccc2ccccc12	GRIN3A LBD mod 27.6, CHOP inhibitor 87.0, WT yeast gro inh 61.5
CCOC(=O)c1cnc(SC)nc1Sc1cc(Cl)ccc1Cl	WT yeast gro inh 71
CCOc1ccc(C(=O)N[C@H](C(=O)Nc2cccc(S(=O)(=O)N3CCCCC3)c2)C(C)C)cc1	CHOP inhibitor 85
CCc1ccc(NC(=O)C2CCCN(S(=O)(=O)c3cccnc3)C2)cc1 (stereo not given)	none (no result: CHOP inhibitor, EBV gp42 block, WT yeast gro inh)
Cc1ccc(NC(=S)NCc2ccc(F)cc2)c(C)c1	none (no result: CHOP inhibitor, EBV gp42 block, WT yeast gro inh)
O=C(CCl)N1c2ccccc2SCC1c1ccccc1 (stereo not given)	none (no result: CHOP inhibitor, EBV gp42 block, WT yeast gro inh)
Cn1c(-c2sc3cc(C(F)(F)F)cnc3c2-c2cccs2)n[nH]c1=S	WT yeast gro inh 65
CCC(C(=O)OCC(=O)Nc1cccc(S(=O)(=O)NC2=NCCCCC2)c1)c1ccccc1 (stereo not given)	none (no result: TbMetRS inhib, GRIN3A LBD mod, MPTP block)
Oc1ccc(N=Nc2ccccc2)cc1	none (no result: CHOP inhibitor, EBV gp42 block, WT yeast gro inh)
Cc1ccc(C(=O)NN=Cc2ccc3c(c2)OCO3)cc1	none (no result: CHOP inhibitor, EBV gp42 block, WT yeast gro inh)
COc1ccccc1CC(=O)Nc1ccccc1O	none
COc1cc(-c2nnc(SCc3c(F)cccc3Cl)o2)cc(OC)c1OC	WT yeast gro inh 64
c1ccc2sc(NC3=NCN(C4CCCCC4)CN3)nc2c1	none
C/C(=N/NC(=O)c1cc(-c2cccc([N+](=O)[O-])c2)n[nH]1)c1cccc(O)c1	GRIN3A LBD mod 10 (no result: WT yeast gro inh)
O=C(Cc1ccc(-n2cccc2)cc1)N1CCN(c2ccccc2F)CC1	none
C=CCN1C(=O)N/C(=C/c2ccc(N3CCOCC3)o2)C1=O	CHOP inhibitor 94 (no result: TbMetRS inhib, GRIN3A LBD mod, MPTP block)
CCOC(=O)c1c(C)[nH]c(C(=O)COC(=O)c2ccccc2NC(=O)c2ccco2)c1C	none
COC(=O)c1ccccc1NC(=O)c1cc(OC)cc(OC)c1	CHOP inhibitor 82.4
CCOc1cc(/C=C2\COc3ccccc3C2=O)ccc1OCC(=O)N(C)C	none (no result: CHOP inhibitor, EBV gp42 block, WT yeast gro inh)
COc1ccccc1NC(=O)C(=O)N/N=C/c1ccc([N+](=O)[O-])s1	EBV gp42 block 79.4
CC(C)(C)c1ccc(OCC(=O)N/N=C/c2cc(Br)ccc2OC(=O)c2ccco2)cc1	GRIN3A LBD mod 22.8
COc1cc(C=C(c2nc3ccccc3s2)c2nc3ccccc3s2)cc(OC)c1O	WT yeast gro inh 73.7
COc1ccc(-c2csc(Nc3cc(C)ccn3)n2)cc1OC	none (no result: CHOP inhibitor, EBV gp42 block, WT yeast gro inh)
CN(C(=O)c1cccc(NC(=O)Cc2ccc(NC(=O)C3CCN(S(=O)(=O)c4cccc([N+](=O)[O-])c4)CC3)cc2)c1)C1CCCC1	none (no result: CHOP inhibitor, EBV gp42 block, WT yeast gro inh)
Nc1cc(C(=O)OCC(=O)N2CCCC2=O)ccc1Cl	none (no result: CHOP inhibitor, EBV gp42 block, WT yeast gro inh)
O=c1cc(-c2ccc([N+](=O)[O-])cc2)nc2cc(-c3ccc(Cl)cc3)[nH]n12	EBV gp42 block 83.2 (no result: TbMetRS inhib, GRIN3A LBD mod, MPTP block)
OCCNCc1cc(Br)ccc1OCc1ccccc1Cl	none
Cc1ccc(C(=O)NC(=S)NCC(=O)c2ccccc2)cc1	WT yeast gro inh 60.6
COc1ccc(NC(=O)COc2ccc(-n3cnnn3)cc2)cc1OC	GRIN3A LBD mod 11 (no result: CHOP inhibitor, EBV gp42 block, WT yeast gro inh)
CC(=O)n1c2c(c3ccccc31)OC(N)=C(C#N)C2c1cccc(Cl)c1Cl (stereo not given)	GRIN3A LBD mod 13.5
Cc1ccc(-c2cn3cccc(C)c3n2)cc1	GRIN3A LBD mod 23
CCc1nc2ccccc2c(C(=O)OCC(=O)N(C)Cc2ccccc2)c1C	none (no result: CHOP inhibitor, EBV gp42 block, WT yeast gro inh)
C/C(=N\N1CCN(c2ccccc2)CC1)c1ccc(O)cc1	GRIN3A LBD mod 10 (no result: CHOP inhibitor, EBV gp42 block, WT yeast gro inh)
Cc1c(Cl)ccc2c(C(=O)NC(C)c3ccncc3)cc(-c3ccncc3)nc12 (stereo not given)	CHOP inhibitor 79 (no result: TbMetRS inhib, GRIN3A LBD mod, MPTP block)
COc1ccc(Cc2nc(C(=O)Nc3ccc(Cl)cc3)cs2)cc1	none
CC(C)[C@H](NC(=O)C1CCN(C(=O)[C@H](Cc2ccccc2)NC(=O)OC(C)(C)C)CC1)C(=O)O	none (no result: CHOP inhibitor, EBV gp42 block, WT yeast gro inh)
O=c1nc2ccccn2c2ccc(S(=O)(=O)N3CCCCC3)cc12	none (no result: CHOP inhibitor, EBV gp42 block, WT yeast gro inh)
COc1cccc(CC(=O)n2nc(N)c3cc4ccc(OC)cc4nc32)c1	CHOP inhibitor 95
O=C(N/N=C/c1ccccc1F)c1cc2c(ccc3ccccc32)o1	none (no result: CHOP inhibitor, EBV gp42 block, WT yeast gro inh)
CCN(C(=S)Nc1cccc(C)c1)c1ccccc1	none
CCOC(=O)CNc1nc(Cl)nc(Nc2ccc(C)cc2)n1	CHOP inhibitor 70 (no result: WT yeast gro inh)
CC(C)c1c(C(=O)N/N=C/c2cccc3ccccc23)nnn1-c1nonc1N	GRIN3A LBD mod 32 (no result: CHOP inhibitor, EBV gp42 block, WT yeast gro inh)
Cc1ccc(NS(=O)(=O)c2ccc(C(=O)NCC(c3ccco3)N3CCCCC3)cc2)cc1 (stereo not given)	none (no result: CHOP inhibitor, EBV gp42 block, WT yeast gro inh)

Screening results deposited in PubChem by several laboratories.
